Reference: ChEMBL document CHEMBL1649465, “In vitro activity of ceftaroline alone and in combination against clinical isolates of resistant gram-negative pathogens, including beta-lactamase-producing Enterobacteriaceae and Pseudomonas aeruginosa” (2009)
≈ marks a conversion by molar mass, not a printed value. Calls of active or inactive are those of the source. The rule behind the calls is not given here.

Assays:
Escherichia coli [1] = assay: Antimicrobial activity against ESBL-producing Escherichia coli by broth microdilution method; format: functional
Escherichia coli [2] = assay: Antimicrobial activity against Escherichia coli isolate 5401 by broth microdilution method; format: functional
Klebsiella pneumoniae [3] = assay: Antimicrobial activity against Klebsiella pneumoniae isolate 5427 by broth microdilution method; format: functional
Pseudomonas aeruginosa [4] = assay: Antimicrobial activity against Pseudomonas aeruginosa isolate 796 by broth microdilution method; format: functional
Pseudomonas aeruginosa [5] = assay: Bactericidal activity against Pseudomonas aeruginosa isolate 796 at 1/4 times MIC after 24 hrs by time kill analysis; format: functional, organism-based
In short: (§1)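 Duplicate 24-h time-kill of the drug combination, each agent at one-fourth its MIC. […] Counts were taken by spiral plating after dilution in cold saline.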

Pseudomonas aeruginosa [6] = assay: Bactericidal activity against Pseudomonas aeruginosa isolate 956 at 1/4 times MIC after 24 hrs by time kill analysis; format: functional, organism-based; in short: as §1
Pseudomonas aeruginosa [7] = assay: Bactericidal activity against Pseudomonas aeruginosa isolate 1019 at 1/4 times MIC after 24 hrs by time kill analysis; format: functional, organism-based; in short: as §1
Pseudomonas aeruginosa [8] = assay: Bactericidal activity against Pseudomonas aeruginosa isolate 1037 at 1/4 times MIC after 24 hrs by time kill analysis; format: functional, organism-based; in short: as §1
Klebsiella pneumoniae [9] = assay: Bactericidal activity against Klebsiella pneumoniae isolate 5427 at 1/4 times MIC after 24 hrs by time kill analysis; format: functional, organism-based
In short: (§2)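 Duplicate time-kill assays in 2-ml cultures of Mg/Ca-supplemented Mueller-Hinton broth. […] Samples taken at 0, 1, 2, 4, 8 and 24 h, serially diluted in cold 0.9% NaCl and spiral-plated for colony counts. Detection limit 2 log10 CFU/ml. Reported as decrease in log10 CFU/ml (mean ± SD).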

Klebsiella pneumoniae [10] = assay: Bactericidal activity against Klebsiella pneumoniae isolate 5436 at 1/4 times MIC after 24 hrs by time kill analysis; format: functional, organism-based; in short: as §1
Escherichia coli [11] = assay: Bactericidal activity against Escherichia coli isolate 5401 at 1/4 times MIC after 24 hrs by time kill analysis; format: functional, organism-based; in short: as §2
Escherichia coli [12] = assay: Bactericidal activity against Escherichia coli isolate 5411 at 1/4 times MIC after 24 hrs by time kill analysis; format: functional, organism-based; in short: as §2
Klebsiella pneumoniae [13] = assay: Antimicrobial activity against ESBL-producing Klebsiella pneumoniae by broth microdilution method; format: functional
Enterobacter cloacae [14] = assay: Antimicrobial activity against […] Enterobacter cloacae by broth microdilution method; format: functional
Pseudomonas aeruginosa [15] = assay: Antimicrobial activity against Pseudomonas aeruginosa by broth microdilution method; format: functional
Escherichia coli [16] = assay: Antimicrobial activity against Escherichia coli isolate 5411 by broth microdilution method; format: functional
Klebsiella pneumoniae [17] = assay: Antimicrobial activity against Klebsiella pneumoniae isolate 5436 by broth microdilution method; format: functional
Enterobacter cloacae [18] = assay: Antimicrobial activity against Enterobacter cloacae isolate 4073 by broth microdilution method; format: functional
Enterobacter cloacae [19] = assay: Antimicrobial activity against Enterobacter cloacae isolate 5420 by broth microdilution method; format: functional
Pseudomonas aeruginosa [20] = assay: Antimicrobial activity against Pseudomonas aeruginosa isolate 956 by broth microdilution method; format: functional
Pseudomonas aeruginosa [21] = assay: Antimicrobial activity against Pseudomonas aeruginosa isolate 1019 by broth microdilution method; format: functional
Pseudomonas aeruginosa [22] = assay: Antimicrobial activity against Pseudomonas aeruginosa isolate 1037 by broth microdilution method; format: functional

| SMILES | MBC (Escherichia coli [1]) [µg/mL] | MBC (Escherichia coli [2]) [µg/mL] | MIC (Escherichia coli [2]) [µg/mL] | MBC (Klebsiella pneumoniae [3]) [µg/mL] | MIC (Klebsiella pneumoniae [3]) [µg/mL] | MIC (Pseudomonas aeruginosa [4]) [µg/mL] | inhibition (Pseudomonas aeruginosa [5]) | inhibition (Pseudomonas aeruginosa [6]) | inhibition (Pseudomonas aeruginosa [7]) | inhibition (Pseudomonas aeruginosa [8]) | inhibition (Klebsiella pneumoniae [9]) | inhibition (Klebsiella pneumoniae [10]) | inhibition (Escherichia coli [11]) | inhibition (Escherichia coli [12]) | MBC (Klebsiella pneumoniae [13]) [µg/mL] | MIC (Klebsiella pneumoniae [13]) [µg/mL] | MBC (Escherichia coli [16]) [µg/mL] | MIC (Escherichia coli [16]) [µg/mL] | MIC (Klebsiella pneumoniae [17]) [µg/mL] | MIC (Pseudomonas aeruginosa [20]) [µg/mL] | further results |
| --- | --- | --- | --- | --- | --- | --- | --- | --- | --- | --- | --- | --- | --- | --- | --- | --- | --- | --- | --- | --- | --- |
| CO/N=C(\C(=O)N[C@@H]1C(=O)N2C(C(=O)[O-])=C(C[N+]3(C)CCCC3)CS[C@H]12)c1csc(N)n1 | 0.25 (≈ 0.52 µM) | 4 (≈ 8.32 µM) | 4 (≈ 8.32 µM) | 1 (≈ 2.08 µM) | 0.5 (≈ 1.04 µM) | 8 (≈ 16.6 µM) | inactive | inactive | inactive | inactive | inactive | inactive | inactive | inactive | – | – | – | – | – | – | – |
| NCC[C@H](O)C(=O)N[C@@H]1C[C@H](N)[C@@H](O[C@H]2O[C@H](CN)[C@@H](O)[C@H](O)[C@H]2O)[C@H](O)[C@H]1O[C@H]1O[C@H](CO)[C@@H](O)[C@H](N)[C@H]1O [AMIKACIN] | 4 (≈ 6.83 µM) | 4 (≈ 6.83 µM) | 2 (≈ 3.42 µM) | 2 (≈ 3.42 µM) | 2 (≈ 3.42 µM) | 16 (≈ 27.3 µM) | inactive | inactive | inactive | inactive | inactive | inactive | inactive | inactive | 1 (≈ 1.71 µM) | 1 (≈ 1.71 µM) | 16 (≈ 27.3 µM) | 8 (≈ 13.7 µM) | 1 (≈ 1.71 µM) | 4 (≈ 6.83 µM) | MIC (Escherichia coli [1]): 1 µg/mL (≈ 1.71 µM); MBC (Enterobacter cloacae [14]): 1 µg/mL (≈ 1.71 µM); MIC (Enterobacter cloacae [14]): 0.5 µg/mL (≈ 0.854 µM); MBC (Pseudomonas aeruginosa [15]): 2 µg/mL (≈ 3.42 µM); MIC (Pseudomonas aeruginosa [15]): 2 µg/mL (≈ 3.42 µM); MBC (Klebsiella pneumoniae [17]): 2 µg/mL (≈ 3.42 µM); MBC (Enterobacter cloacae [18]): 8 µg/mL (≈ 13.7 µM); MIC (Enterobacter cloacae [18]): 1 µg/mL (≈ 1.71 µM); MBC (Enterobacter cloacae [19]): 2 µg/mL (≈ 3.42 µM); MIC (Enterobacter cloacae [19]): 1 µg/mL (≈ 1.71 µM); MBC (Pseudomonas aeruginosa [4]): 32 µg/mL (≈ 54.6 µM); MBC (Pseudomonas aeruginosa [20]): 64 µg/mL (≈ 109 µM); MBC (Pseudomonas aeruginosa [21]): 4 µg/mL (≈ 6.83 µM); MIC (Pseudomonas aeruginosa [21]): 4 µg/mL (≈ 6.83 µM); MBC (Pseudomonas aeruginosa [22]): 4 µg/mL (≈ 6.83 µM); MIC (Pseudomonas aeruginosa [22]): 2 µg/mL (≈ 3.42 µM) |
| C[C@H]1[C@H](NC(=O)/C(=N\OC(C)(C)C(=O)O)c2csc(N)n2)C(=O)N1S(=O)(=O)O [AZTREONAM] | > 0.125 | 0.25 (≈ 0.574 µM) | 0.25 (≈ 0.574 µM) | 1 (≈ 2.3 µM) | 0.5 (≈ 1.15 µM) | – | inactive | inactive | inactive | inactive | inactive | inactive | inactive | inactive | > 0.5 | > 0.25 | 32 (≈ 73.5 µM) | 8 (≈ 18.4 µM) | 64 (≈ 147 µM) | 8 (≈ 18.4 µM) | MIC (Escherichia coli [1]): > 0.125 µg/mL |
| C[C@H]1COc2c(N3CCN(C)CC3)c(F)cc3c(=O)c(C(=O)O)cn1c23.C[C@H]1COc2c(N3CCN(C)CC3)c(F)cc3c(=O)c(C(=O)O)cn1c23.O [LEVOFLOXACIN] | 0.06 | 32 | 32 | 2 | 0.25 | – | inactive | inactive | inactive | inactive | inactive | inactive | inactive | inactive | > 0.25 | > 0.25 | 16 | 8 | 4 | 0.5 | MBC (Enterobacter cloacae [14]): 0.03 µg/mL; MIC (Enterobacter cloacae [14]): 0.03 µg/mL; MBC (Pseudomonas aeruginosa [15]): 0.5 µg/mL; MIC (Pseudomonas aeruginosa [15]): 0.25 µg/mL; MBC (Klebsiella pneumoniae [17]): 4 µg/mL; MBC (Enterobacter cloacae [18]): 0.06 µg/mL; MIC (Enterobacter cloacae [18]): 0.06 µg/mL; MBC (Enterobacter cloacae [19]): 0.06 µg/mL; MIC (Enterobacter cloacae [19]): 0.06 µg/mL; MBC (Pseudomonas aeruginosa [4]): 2 µg/mL; MBC (Pseudomonas aeruginosa [20]): 1 µg/mL; MBC (Pseudomonas aeruginosa [21]): 1 µg/mL; MIC (Pseudomonas aeruginosa [21]): 0.5 µg/mL; MBC (Pseudomonas aeruginosa [22]): 0.5 µg/mL; MIC (Pseudomonas aeruginosa [22]): 0.25 µg/mL |
| C[C@@H](O)[C@H]1C(=O)N2C(C(=O)O)=C(S[C@@H]3CN[C@H](C(=O)N(C)C)C3)[C@H](C)[C@H]12 [MEROPENEM] | 0.06 (≈ 0.156 µM) | 0.06 (≈ 0.156 µM) | 0.06 (≈ 0.156 µM) | 16 (≈ 41.7 µM) | 4 (≈ 10.4 µM) | 1 (≈ 2.61 µM) | inactive | inactive | inactive | inactive | inactive | inactive | inactive | inactive | 0.06 (≈ 0.156 µM) | 0.03 (≈ 0.0782 µM) | 0.06 (≈ 0.156 µM) | 0.06 (≈ 0.156 µM) | 0.06 (≈ 0.156 µM) | 0.25 (≈ 0.652 µM) | MIC (Escherichia coli [1]): 0.03 µg/mL (≈ 0.0782 µM); MBC (Enterobacter cloacae [14]): 0.03 µg/mL (≈ 0.0782 µM); MIC (Enterobacter cloacae [14]): 0.03 µg/mL (≈ 0.0782 µM); MBC (Pseudomonas aeruginosa [15]): 0.125 µg/mL (≈ 0.326 µM); MIC (Pseudomonas aeruginosa [15]): 0.125 µg/mL (≈ 0.326 µM); MBC (Klebsiella pneumoniae [17]): 0.06 µg/mL (≈ 0.156 µM); MBC (Enterobacter cloacae [18]): 0.5 µg/mL (≈ 1.3 µM); MIC (Enterobacter cloacae [18]): 0.25 µg/mL (≈ 0.652 µM); MBC (Enterobacter cloacae [19]): 0.125 µg/mL (≈ 0.326 µM); MIC (Enterobacter cloacae [19]): 0.125 µg/mL (≈ 0.326 µM); MBC (Pseudomonas aeruginosa [4]): 2 µg/mL (≈ 5.22 µM); MBC (Pseudomonas aeruginosa [20]): 2 µg/mL (≈ 5.22 µM); MBC (Pseudomonas aeruginosa [21]): 2 µg/mL (≈ 5.22 µM); MIC (Pseudomonas aeruginosa [21]): 1 µg/mL (≈ 2.61 µM); MBC (Pseudomonas aeruginosa [22]): 1 µg/mL (≈ 2.61 µM); MIC (Pseudomonas aeruginosa [22]): 0.5 µg/mL (≈ 1.3 µM) |
| CN(C)c1cc(NC(=O)CNC(C)(C)C)c(O)c2c1C[C@H]1C[C@H]3[C@H](N(C)C)C(O)=C(C(N)=O)C(=O)[C@@]3(O)C(O)=C1C2=O [TIGECYCLINE] | 0.06 (≈ 0.102 µM) | 1 (≈ 1.71 µM) | 0.5 (≈ 0.854 µM) | 2 (≈ 3.41 µM) | 0.5 (≈ 0.854 µM) | 32 (≈ 54.6 µM) | inactive | inactive | inactive | inactive | inactive | inactive | inactive | inactive | 0.5 (≈ 0.854 µM) | 0.125 (≈ 0.213 µM) | 0.5 (≈ 0.854 µM) | 0.125 (≈ 0.213 µM) | 0.125 (≈ 0.213 µM) | 16 (≈ 27.3 µM) | MIC (Escherichia coli [1]): 0.06 µg/mL (≈ 0.102 µM); MBC (Enterobacter cloacae [14]): 0.5 µg/mL (≈ 0.854 µM); MIC (Enterobacter cloacae [14]): 0.25 µg/mL (≈ 0.427 µM); MBC (Pseudomonas aeruginosa [15]): 8 µg/mL (≈ 13.7 µM); MIC (Pseudomonas aeruginosa [15]): 2 µg/mL (≈ 3.41 µM); MBC (Klebsiella pneumoniae [17]): 1 µg/mL (≈ 1.71 µM); MBC (Enterobacter cloacae [18]): 2 µg/mL (≈ 3.41 µM); MIC (Enterobacter cloacae [18]): 0.5 µg/mL (≈ 0.854 µM); MBC (Enterobacter cloacae [19]): 2 µg/mL (≈ 3.41 µM); MIC (Enterobacter cloacae [19]): 0.5 µg/mL (≈ 0.854 µM); MBC (Pseudomonas aeruginosa [4]): 32 µg/mL (≈ 54.6 µM); MBC (Pseudomonas aeruginosa [20]): 128 µg/mL (≈ 219 µM); MBC (Pseudomonas aeruginosa [21]): 8 µg/mL (≈ 13.7 µM); MIC (Pseudomonas aeruginosa [21]): 2 µg/mL (≈ 3.41 µM); MBC (Pseudomonas aeruginosa [22]): 32 µg/mL (≈ 54.6 µM); MIC (Pseudomonas aeruginosa [22]): 8 µg/mL (≈ 13.7 µM) |
